Hits are enriched below; roughly 3.1% of the tested compounds scored in any of these assays.
INS-1E GSIS act: GLuc luminescence reporter in INS-1E cells, primary screen for activators of glucose-dependent secretion of insulin | INS-1E GLuc reporter insulin secretion, 2-3 h | activation, % at 16.6 µM | 370,000 compounds, 0.61% hits;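 active means lowest replicate activation of at least 40%, so every replicate reaches that level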;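 further: 0% = median of neutral control wells and 100% = median of IBMX positive control wells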
rRNA inh HTS: inhibitors of bacterial rRNA selective over humanized ribosomes; E. coli WT GFP vs humanized-ribosome RFP mutants, fluorescence, 24 h; hits give low values; DMSO median 0, no signal -100; GFP signal change (wild-type ribosome), % (no concentration beside the values); 350,000 compounds, 1.6% hits; AID 720706;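 active means significant combined selectivity score with lowered wild-type GFP, culture density cut under 30%, mutant RFP and density less affected; inactive means any of these conditions unmet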
CFTR F508del cor: correctors of CFTR F508del function in bronchial epithelial cells. CFBE cells, YFP halide quenching; stimulated with forskolin plus potentiator P3; % fluorescence drop versus neutral controls. activity (quench increase), % at 7.58 µM. 350,000 compounds, 0.36% hits. AID 720511;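 active means mean added fluorescence quench of at least 8% versus neutral control, with both replicates also reaching 8%; inconclusive means only one of the mean or replicate conditions met; inactive means mean below 8% and not both replicates reaching 8%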;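 further: cells transiently co-express mutant CFTR-F508del with the halide-sensitive YFP; corrector assay measuring rescue of mutant channel to the surface after 24 h compound exposure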
Env fusion inh: inhibitors of HIV Env-mediated cell fusion; HeLa-JRFL Env/CEM21 cell fusion, luciferase; inhibition, % at 12.3 µM; 360,000 compounds, 1.1% hits; AID 651610;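 active means mean replicate inhibition score of at least 50 and every replicate individually at or above 50; inconclusive means only one of the two criteria met; inactive means mean below 50 and not all replicates reaching 50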;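 further: 0% = plate neutral controls and 100% = maraviroc near 300 nM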
Cneo AK release: causes C. neoformans cell lysis. AID 651654. 360,000 compounds, 0.2% hits. adenylate kinase release luminescence, 4 h; normalised: neutral wells 0, clomiphene wells 100. lysis activity, % at 15 µM;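 active means mean lysis activity across replicates of at least 80%, whatever share of replicates individually reach that level; inactive means mean lysis activity below 80%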
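Assay system: log-phase C. neoformans yeast / Quantity: yeast cell density of 5 × 10^6 cells/mL / Medium: fresh YPD growth medium / Compound: single dose / Timing: static 4 h at 37 °C with compound, 1 h detection / Measured by: adenylate kinase release luminescence / Read-out: lysis from increased AK signal / Benchmarks: Clomiphene as positive lysis control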
miR122 inh: inhibitors of miR-122 in Huh7 cells. 340,000 compounds, 0.3% hits. activation (reporter increase), % at 12.5 µM. AID 602342. Huh7 miR-122 Renilla luciferase sensor, 48 h; neutral wells = 0, positive control = 100;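 active means mean replicate activation score at least 90 and every replicate individually at or above 90; inconclusive means only one of the two criteria met; inactive means neither criterion met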;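 further: higher luciferase means less miR-122 activity so hits act as miR-122 inhibitors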
* hit, by the source's call; u = inconclusive; x = no result shown; + = active, no number; ! = repeats disagree; [ ] = dose if it differs, or a comment.

SMILES	INS-1E GSIS act	rRNA inh HTS	CFTR F508del cor	Env fusion inh	Cneo AK release	miR122 inh
c1ccc(C[C@H]2CNCCN2CCCCC2CCCCC2)cc1	57*	-54	-2	7	1	6
C[C@@H]1CN([C@@H](C)CO)C(=O)c2cc(NC(=O)Nc3ccccc3)ccc2O[C@@H](C)CCCCO[C@H]1CN(C)C(=O)CCC(F)(F)F	-25	0	-2	22[16.7 µM]	2	-2[16.7 µM]
CC(C)NC(=O)Nc1ccc2c(c1)CC(=O)N([C@H](C)CO)C[C@H](C)[C@@H](CN(C)C(=O)Nc1ccc3c(c1)OCO3)O2	3	4	2	9[16.7 µM]	100*	11[16.7 µM]
COC(=O)[C@]12CCCCC=C1N(Cc1ccccc1)C(=O)[C@H](CC(=O)NCc1ccc(OC)c(OC)c1)C2	-10	-20*	0	-22	x	x
NNC(=O)c1csc(Cc2c(Cl)sc3ccc(Cl)cc23)n1	4	-31*	1	-5	1	x
Cc1ccc(C(=O)NC(C)c2ccc(-n3ccnc3)cc2)cc1S(=O)(=O)N1CCOCC1 (centres undefined)	2	18	1	-8	0	6
C[C@@H]1CN([C@@H](C)CO)C(=O)Cc2cc(NC(=O)Nc3ccc(C(F)(F)F)cc3)ccc2O[C@H]1CN(C)Cc1ccc(C(F)(F)F)cc1	16	3	-1	56*[16.7 µM]	8	-7[16.7 µM]
COc1cccc(NC(=O)N(C)C[C@@H]2OCc3ccccc3-c3c(n(C)c4ccccc34)C(=O)N([C@@H](C)CO)C[C@@H]2C)c1	-19	0	1	57*[16.7 µM]	2	x
Cc1cccc(OCCC(=O)N(C)CC(=O)Nc2cccc3ccccc23)c1	-20	-20*	x	9	-3	x
Cn1c(C(=O)O)c(CC(=O)N2CCC(Cc3ccccc3)CC2)c2ccccc21	-4	-26*	2	x	2	-4
C[C@@H]1CN([C@H](C)CO)C(=O)c2cc(-c3cccnc3)cnc2O[C@@H]1CN(C)C(=O)Cc1cccnc1	24	3	-1	7[16.7 µM]	4	3[16.7 µM]
COc1ccc(CCNC(=O)COC(=O)C2CC2C)cc1OC (centres undefined)	57*	4	1	x	-2	-5
C=CC(=O)N1C/C(=C/c2ccc(F)cc2)C(=O)/C(=C\c2ccc(F)cc2)C1	-3	-54	-1	111*	x	-13
CCCCOc1ccc(/C=C/C(=O)OCC(=O)N2CC(=O)Nc3ccccc32)cc1OCC	1	6	-6	61*	x	x
Cc1ccc(Cc2c(-c3cccc(Cl)c3)nc3ccc(C)cn23)cc1	-7	-28	-2	62*	5	24
CC(=O)c1sc2nc(C)c3c(c2c1N)CCCC3	-3	-33*	-3	26	-2	-1
C[C@H]1CN([C@@H](C)CO)C(=O)c2cc(-c3ccccc3)cnc2O[C@H]1CN(C)C(=O)c1ccccc1F	8	1	-1	6[16.7 µM]	1	x
COCC(=O)N1[C@@H]2CN(C(=O)c3ccccc3)c3ccccc3[C@@H]2[C@@H]1CO	4	3	1	x	44	36[16.7 µM]
CN(C)C(=O)c1ccc(N=Nc2c(O)c3ccccc3[nH]c2=O)cc1	-10	-21*	-3	16	-9	3
COc1ccc(CNC(=O)C2Cc3c(-c4ccccc4Oc4ccccc4)ccnc3O2)cc1OC (centres undefined)	x	-11	1	-17	0	-5
COc1ccc(CCNc2ncnc3[nH]ncc23)cc1OC	x	x	x	x	-3	-1
O=C(c1ccc2c(=O)n(C3CCCC3)c(=S)[nH]c2c1)N1CCCCCC1	-23	-28*	1	31	x	x
Cc1cccc(N=C2NN=C(c3ccc4c(c3)OCCO4)CS2)c1	21	13	2	x	-7	-2
O=C(CSc1nnc(-c2ccccc2)n1Cc1ccccc1)N1CCOCC1	x	x	x	-83	3	12
COc1ccc(NC(=O)C2C(c3ccccc3)C2(Cl)Cl)cc1 (centres undefined)	-42	-39*	-1	-3	x	x
SMILES	INS-1E GSIS act	rRNA inh HTS	CFTR F508del cor	Env fusion inh	Cneo AK release	miR122 inh
COc1cccc(C(=O)N[C@H](C(=O)N2CCC[C@H]2C(=O)NCCc2ccccc2Cl)C(C)C)c1	x	-2	-6	-6	x	x
CC(=O)c1c(C)[nH]c(C(=O)OCC(=O)Nc2ccc(Cl)c(S(=O)(=O)N(C)C)c2)c1C	-38	-6	-2	79*	x	2
O=C(Nc1ccc(Cl)cc1)OCCN1CCOCC1	13	0	1	4	-2	x
CN1C(=O)c2cc(NC(=O)c3ccccc3Cl)ccc2OC[C@H]2O[C@H](CC(=O)O)CC[C@@H]21	4	2	0	x	2	32[16.7 µM]
CO[C@@H]1CN(C)C(=O)c2ccc(NS(=O)(=O)c3ccc(C)cc3)cc2OC[C@@H](C)N(C(=O)NC(C)C)C[C@@H]1C	0	1	-1	x	x	3[16.7 µM]
CCOc1ccc(NC(=O)COC(=O)c2cc([N+](=O)[O-])ccc2N2CCOCC2)cc1	-4	-12	0	x	x	x
COCC(=O)N(C)C[C@H]1Oc2ncc(-c3ccc(F)cc3)cc2C(=O)N([C@@H](C)CO)C[C@@H]1C	8	-1	-1	9[16.7 µM]	-2	-1[16.7 µM]
CN(CC(=O)Nc1cccc2ccccc12)C(=O)c1ccc(NC(=O)CC#N)cc1	19	4	4	16	0	-5
COCCCNc1nnc(Cc2ccc(Cl)cc2)c(=O)[nH]1	10	5	10*	-129	-2	x
CSc1ncnc2c1ncn2CCCNc1ccc(C)c(C)c1	-18	-26*	-3	-13	x	-2
O=C(C[C@H]1CC[C@H](NC(=O)Nc2ccccc2)[C@@H](CO)O1)NCc1ccccn1	7	3	1	-5[16.7 µM]	0	x
Cc1cccc(C)c1OCC(=O)N=Nc1c(O)[nH]c2ccc(Br)cc12	51*	x	x	-45	0	-14
O=C(N[C@@H]1CC[C@H](CCn2cc(-c3ccc(F)cc3)nn2)O[C@@H]1CO)c1cnccn1	0	0	1	-8[16.7 µM]	-3	x
CCCCCCCCCCCCCCCC[n+]1ccc(/C=N/O)cc1	47*	-37*	x	89*	x	x
COc1ccc(/C=N/Nc2nc(N3CCCC3)nc(N3CCCC3)n2)c(OC)c1OC	3	x	x	-6	x	x
Cc1sc(NC(=O)c2ccco2)c(C(c2cccnc2)N2CCC(C)CC2)c1C (centres undefined)	10	x	x	62*	-5	-20
Cc1cc(S(=O)(=O)Nc2cccnc2)c(Cl)cc1Cl	-3	3	0	-32	5	14
CN(C)c1ccc(C(O)P(=O)(OC2CCCCC2)OC2CCCCC2)cc1 (centres undefined)	-3	-34*	-1	40	-1	6
O=c1cc(-c2ccccc2)nc(SCc2ccccc2)[nH]1	79*	x	x	x	x	-7
CC(=O)Nc1ccc2c(c1)C(=O)N(C)[C@@H]1CC[C@H](CC(=O)NCc3ccc(Cl)cc3)O[C@H]1CO2	0	1	0	x	-2	45[16.7 µM]
COC(=O)C1=C/c2ccccc2C(C2CC2)N(Cc2ccc(OC)cc2)/C=C\1C(=O)OC (centres undefined)	x	x	5	7[16.7 µM]	-5	x
Cc1cc(C)cc(C(O)c2ncc(-c3ccccc3F)[nH]2)c1 (centres undefined)	-18	5	3	-10	12	110*

Source: PubChem BioAssay
